The source made the active and inactive calls. No cut-off for these calls is given here. Bounds are passed on as bounds.

One may read the CC50 as the concentration that lowers cell viability or growth by half. A high value points to lower toxicity to the cells. A word on the EC50: it is the concentration needed to bring the measured effect to its halfway point. One may read the IC50 as the midpoint of a concentration-inhibition curve. Read a high IC50 as lower potency.

For series [1], the system named is Human immunodeficiency virus 1. The series is described as follows: Antiviral activity against HIV1 3B expressing reverse transcriptase K103N/Y181C double mutant infected in human MT4 cells assessed as inhibition of virus-induced cytopathogenicity by MTT assay. It counts as functional, organism-based. Background: Damage to the host cells serves as the signal in cytopathic effect assays.

Series [2] relates to Human immunodeficiency virus 1. Briefly: Ratio of EC50 for HIV1 3B expressing reverse transcriptase Y181C mutant to EC50 for HIV1 3B. In kind it is functional. The procedure, abridged:
(§1)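 MT-4 cells infected with HIV-1 carrying the Y181C RT mutation, alongside wild-type virus. EC50 is the concentration giving 50% protection from virus-induced cytopathogenicity, read by MTT. Values are means of three separate experiments run in triplicate. The ratio is EC50(Y181C)/EC50(wt).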

A short description of series [3]: Cytotoxicity against human MT4 cells by MTT assay. It counts as cell-based. The procedure, abridged:
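Uninfected (mock-infected) MT-4 cells were exposed to compound and viability was read by MTT. CC50 is the concentration cutting viability by 50%. Values are means of three separate experiments, with triplicate samples varying by less than 10%.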

Series [4] concerns Human immunodeficiency virus 1. The series is described as follows: Antiviral activity against HIV1 3B infected in human MT4 cells assessed as inhibition of virus-induced cytopathogenicity by MTT assay. Particulars: Human immunodeficiency virus 1, 3B. It counts as functional, organism-based. The procedure, abridged: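 MT-4 cells infected with HIV-1 and read by MTT viability. EC50 is the concentration giving 50% protection of cells from virus-induced cytopathogenicity. Values are means of three separate experiments, with variation among triplicate samples under 10%.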

A short description of series [5]: Selectivity index, ratio of CC50 for human MT4 cells to EC50 for HIV1 3B. The conditions noted are these: read-out: Ratio CC50/EC50. In kind it is toxicity, cell-based. Put shortly:
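Computed as CC50/EC50. Both come from MTT readings in MT-4 cells: CC50 is 50% viability loss in mock-infected cells, and EC50 is 50% protection from HIV-1-induced cytopathogenicity. Each is the mean of three experiments.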

Series [6] relates to Human immunodeficiency virus 1. The series is described as follows: Antiviral activity against HIV1 3B expressing reverse transcriptase Y181C mutant infected in human MT4 cells assessed as inhibition of virus-induced cytopathogenicity by MTT assay. It counts as functional, organism-based. The conditions noted are these: Human immunodeficiency virus 1, 3B. Put shortly: as §1

Series [7] concerns the target Human immunodeficiency virus type 1 reverse transcriptase (Human immunodeficiency virus 1, UniProt Q72547). Briefly: Inhibition of wild-type HIV1 reverse transcriptase.

For the compound `Cc1cc(C(=O)N(C(=S)OCCN2C(=O)c3ccccc3C2=O)c2ccc(Cl)cc2)c(C)o1`, the outcome in series [1] was inactive. Moreover, the “Ratio EC50” value in series [2] was determined as 375. Besides, in series [3], the CC50 was 40 µM. For the same compound, the EC50 in series [4] came out at 20 nM; in series [6], 7.5 µM. Besides, the selectivity ratio in series [5] stood at 2000.

On to `O=C1c2ccccc2C(=O)N1CCOC(=S)N(C(=O)c1cccc(F)c1F)c1ccc(Cl)cc1`, for which the outcome in series [1] was inactive. For the same compound, the “Ratio EC50” value in series [2] is on record as 750. This compound also registered a cytotoxic concentration (CC50) in series [3] of 58 µM. Further, the EC50 came to 8 nM in series [4] and 6 µM in series [6]. In addition, in series [5], the selectivity ratio came to 7250.

`O=C1c2ccccc2C(=O)N1CCOC(=S)N(C(=O)c1ccc(Cl)c([N+](=O)[O-])c1)c1ccc(Cl)cc1`: the outcome in series [1] was inactive. In addition, the “Ratio EC50” value in series [2] amounted to 450. Moreover, the CC50 in series [3] is 48 µM. The EC50 stood at 20 nM in series [4] and 9 µM in series [6]. Also, the selectivity ratio in series [5] amounted to 2400.

Regarding `S=C(NCCc1ccccn1)Nc1ccc(Br)cn1` [TROVIRDINE], the outcome in series [1] was inactive. Moreover, the “Ratio EC50” value in series [2] was determined as 60. In addition, the selectivity ratio in series [5] turned out to be 3000. The EC50 in series [6] is 1.2 µM.

On to `O=C1c2ccccc2C(=O)N1CCOC(=S)N(C(=O)c1ccc(F)cc1F)c1ccc(Cl)cc1`, for which the outcome in series [1] was inactive. The “Ratio EC50” value in series [2] came to 540. This compound registered a CC50 in series [3] of 52 µM. Moreover, the figures for the EC50 in series [4] and in series [6] were 10 nM and 5.4 µM, respectively. Besides, the selectivity ratio in series [5] turned out to be 5200.

For the compound `O=C1c2ccccc2C(=O)N1CCOC(=S)N(C(=O)c1ccc([N+](=O)[O-])cc1)c1ccc(Cl)cc1`, the result in series [1] was inactive. The “Ratio EC50” value in series [2] is 433. The compound also gave a CC50 in series [3] above 100 µM. The concentration giving a half-maximal response (EC50) stood at 60 nM in series [4] and 26 µM in series [6]. The selectivity ratio in series [5] was above 1670.

Regarding `CC(COC(=S)N(C(=O)c1cccc([N+](=O)[O-])c1)c1ccc(Cl)cc1)N1C(=O)c2ccccc2C1=O` (racemic), in series [1], the result was inactive. The “Ratio EC50” value in series [2] was found to be 100. The compound further gave a CC50 in series [3] of 77 µM. Moreover, the EC50 turned out to be 50 nM in series [4] and 5 µM in series [6]. Moreover, the selectivity ratio in series [5] is 1540.

Take `Cc1cccc(C(=O)N(C(=S)OCCN2C(=O)c3ccccc3C2=O)c2ccc(Cl)cc2)c1`: in series [1], the outcome was inactive. Moreover, the “Ratio EC50” value in series [2] came out at 600. The compound further registered a CC50 in series [3] of 58 µM. Further, the EC50 stood at 10 nM in series [4] and 6 µM in series [6]. The selectivity ratio in series [5] was 5800.

For `O=C1c2ccccc2C(=O)N1CCOC(=S)N(C(=O)c1ccc2ccccc2c1)c1ccc(Cl)cc1`, the result in series [1] was inactive. Moreover, the “Ratio EC50” value in series [2] was determined as 550. The same compound had a half-maximal cytotoxic concentration (CC50) in series [3] of 37 µM. The values for the EC50 in series [4] and in series [6] were 20 nM and 11 µM, respectively. For the same compound, the selectivity ratio in series [5] was found to be 1850.

With `Cc1cc(C(=O)N(C(=S)OCCN2C(=O)c3ccccc3C2=O)c2ccc(Cl)cc2)ccc1Br`, in series [1], the result was inactive. The “Ratio EC50” value in series [2] is recorded as 1557. In series [3], this compound yielded a cytotoxic concentration (CC50) of 18 µM. For the same compound, the EC50 in series [4] came to 7 nM; in series [6], 10.9 µM. Besides, in series [5], the selectivity ratio came to 2570.

In the case of `Cc1ccc2c(c1)C(=O)N(CCOC(=S)N(C(=O)c1cccnc1Cl)c1ccc(Cl)cc1)C2=O`, the outcome in series [1] was inactive. Besides, the “Ratio EC50” value in series [2] was determined as 112. In series [3], this compound displayed a CC50 of 49 µM. Moreover, the EC50 amounted to 60 nM in series [4] and 6.7 µM in series [6]. For the same compound, the selectivity ratio in series [5] came to 817.

In the case of `O=C1c2ccccc2C(=O)N1CCOC(=S)N(C(=O)c1cccnc1Cl)c1ccc(Br)cc1`, the result in series [1] was inactive. The compound further returned an IC50 in series [7] of 700 nM. The “Ratio EC50” value in series [2] amounted to 11. This compound returned a CC50 in series [3] above 100 µM. Further, the EC50 came to 200 nM in series [4] and 2.3 µM in series [6]. In series [5], the selectivity ratio is above 500.

As for `Cc1ccc(C(=O)N(C(=S)OCCN2C(=O)c3ccccc3C2=O)c2ccc(Cl)cc2)cc1`, in series [1], the result was inactive. Besides, the “Ratio EC50” value in series [2] was 170. In series [3], the CC50 is above 100 µM. Moreover, the EC50 in series [4] was 50 nM; in series [6], 8.5 µM. Moreover, the selectivity ratio in series [5] was above 2000.

As to `O=C1Nc2ccc(Cl)cc2[C@@](C#CC2CC2)(C(F)(F)F)O1` [EFAVIRENZ], in series [1], the result was inactive. The half-maximal effective concentration (EC50) in series [6] is 0.01 µM.

Turning to `O=C1c2ccccc2C(=O)N1CCOC(=S)N(C(=O)c1cc2ccccc2s1)c1ccc(Cl)cc1`, in series [1], the outcome was inactive. Further, in series [2], the “Ratio EC50” value is on record as 60. For the same compound, the CC50 in series [3] is 56 µM. For the same compound, the EC50 came to 200 nM in series [4] and 12 µM in series [6]. In addition, the selectivity ratio in series [5] was found to be 280.

For the compound `O=C1c2ccccc2C(=O)N1CCOC(=S)N(C(=O)c1cccc(Cl)c1Cl)c1ccc(Cl)cc1`, the outcome in series [1] was inactive. Further, the “Ratio EC50” value in series [2] stood at 42. The same compound displayed a CC50 in series [3] of 54 µM. Also, the EC50 in series [4] was found to be 100 nM; in series [6], 4.2 µM. In addition, in series [5], the selectivity ratio is 540.

Regarding `O=C1c2ccccc2C(=O)N1CCOC(=S)N(C(=O)c1cc(F)ccc1F)c1ccc(Cl)cc1`, the outcome in series [1] was inactive. For the same compound, in series [2], the “Ratio EC50” value stood at 285. Further, the midpoint of cytotoxicity in series [3], the CC50, lay at 54 µM. Further, the figures for the EC50 in series [4] and in series [6] were 20 nM and 5.7 µM, respectively. In series [5], the selectivity ratio was 2700.

On to `Cc1cccc2c1C(=O)N(CCOC(=S)N(C(=O)c1cccc([N+](=O)[O-])c1)c1ccc(Cl)cc1)C2=O`, for which the outcome in series [1] was inactive. In series [2], the “Ratio EC50” value stood at 140. The compound also showed a CC50 in series [3] of 44 µM. Also, the EC50 stood at 30 nM in series [4] and 4.2 µM in series [6]. Moreover, the selectivity ratio in series [5] turned out to be 1470.

In series [7], `Cc1ccc2c(c1)C(=O)N(CCOC(=S)N(C(=O)c1ccc(Cl)cc1)c1ccc([N+](=O)[O-])cc1)C2=O` gave an IC50 of 300 nM. This compound also had a CC50 in series [3] above 100 µM. Also, the 50% effective concentration (EC50) in series [4] is 40 nM. Besides, the selectivity ratio in series [5] was above 2500.

On to `O=C1c2ccccc2C(=O)N1CCOC(=S)N(C(=O)c1cc(Cl)cc(Cl)c1)c1ccc(Cl)cc1`, for which the result in series [1] was inactive. For the same compound, the “Ratio EC50” value in series [2] is 1025. This compound registered a CC50 in series [3] of 32 µM. Further, the concentration for a half-maximal effect (EC50) turned out to be 8 nM in series [4] and 8.2 µM in series [6]. Further, the selectivity ratio in series [5] is 4000.

On to `O=C1c2ccccc2C(=O)N1CCOC(=S)N(C(=O)c1ccc(F)c(F)c1)c1ccc(Cl)cc1`, for which, in series [1], the outcome was inactive. Also, the “Ratio EC50” value in series [2] stood at 7000. The same compound came in with a CC50 in series [3] of 52 µM. The EC50 amounted to 8 nM in series [4] and 56 µM in series [6]. Moreover, the selectivity ratio in series [5] came to 6500.

`O=C1c2ccccc2C(=O)N1CCOC(=S)N(C(=O)c1ccco1)c1ccc(Cl)c(Cl)c1`: the half-maximal cytotoxic concentration (CC50) in series [3] stood at 100 µM. Also, in series [4], the EC50 was determined as 690 nM. Moreover, the selectivity ratio in series [5] turned out to be 145.

As to `Cc1ccc(N(C(=O)c2ccc(Cl)c(Cl)c2)C(=S)OCCN2C(=O)c3ccccc3C2=O)cc1`, the CC50 in series [3] stood at 17 µM. Moreover, the 50% effective concentration (EC50) in series [4] was 50 nM. Also, the selectivity ratio in series [5] is 340.

The compound `O=C1c2ccccc2C(=O)N1CCOC(=S)N(C(=O)c1ccc(Cl)cc1Cl)c1ccc(Cl)cc1` came in with a CC50 in series [3] of 18 µM. For the same compound, the EC50 in series [4] amounted to 30 nM. The selectivity ratio in series [5] stood at 600.

In turn, `Cc1ccc(N(C(=O)c2c(Cl)cccc2Cl)C(=S)OCCN2C(=O)c3ccccc3C2=O)cc1` came in with a CC50 in series [3] of 22 µM. Also, in series [4], the EC50 is 9000 nM. In series [5], the selectivity ratio was found to be 2.4.
